Data as given in ChEMBL document CHEMBL3769310, “Scouting new sigma receptor ligands: Synthesis, pharmacological evaluation and molecular modeling of 1,3-dioxolane-based structures and derivatives” (Eur J Med Chem, 2016).
Active and inactive are the calls of the source.

Experiments:
[1] = biological target: T1, 5-hydroxytryptamine receptor 1A (Homo sapiens, UniProt P08908); experiment: Displacement of [3H]8-OH-DPAT from human 5-HT1A expressed in human HeLa cells after 30 mins; assay type: cell-based
T1 sequence (P08908 whole entry): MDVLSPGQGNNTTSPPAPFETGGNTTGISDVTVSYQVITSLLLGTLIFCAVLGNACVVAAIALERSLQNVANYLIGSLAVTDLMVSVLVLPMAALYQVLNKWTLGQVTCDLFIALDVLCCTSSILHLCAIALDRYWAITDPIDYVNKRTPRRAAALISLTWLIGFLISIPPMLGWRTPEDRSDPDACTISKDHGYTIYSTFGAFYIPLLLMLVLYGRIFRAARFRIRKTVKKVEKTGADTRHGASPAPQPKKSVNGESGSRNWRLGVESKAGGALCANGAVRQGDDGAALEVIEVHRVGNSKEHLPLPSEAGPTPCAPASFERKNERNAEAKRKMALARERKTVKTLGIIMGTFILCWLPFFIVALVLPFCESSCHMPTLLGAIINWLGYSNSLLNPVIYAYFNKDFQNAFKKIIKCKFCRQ

HeLa [2] = experiment: Selectivity ratio of Ki for sigma-2 receptor in guinea pig brain membranes to Ki for human 5-HT1A expressed in human HeLa cells; assay type: cell-based
[3] = Displacement of [3H]DTG from sigma-2 receptor in guinea pig brain membranes after 120 mins by liquid scintillation counting method; assay type: cell membranes, Cavia porcellus, Membrane
How it was run: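 Nonspecific with 5 µM DTG. Stopped with ice-cold 10 mM Tris pH 8.0, filtered on PEI-soaked GF/B, scintillation counted. Ki from duplicates, three experiments.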

HeLa [4] = experiment: Selectivity ratio of Ki for sigma-1 receptor in guinea pig brain membranes to Ki for human 5-HT1A expressed in human HeLa cells; assay type: cell-based
Cavia porcellus = species on record: Cavia porcellus; experiment: Selectivity ratio of Ki for sigma-1 receptor in guinea pig brain membranes to Ki for sigma-2 receptor in guinea pig brain membranes; assay type: cell membranes
[5] = biological target: Sigma non-opioid intracellular receptor 1 (Cavia porcellus, UniProt Q60492); experiment: Displacement of [3H]-(+)-pentazocine from sigma-1 receptor in guinea pig brain membranes after 150 mins by liquid scintillation counting method; assay type: cell membranes, Membrane
Sigma non-opioid intracellular receptor 1, sequence (Q60492 whole entry): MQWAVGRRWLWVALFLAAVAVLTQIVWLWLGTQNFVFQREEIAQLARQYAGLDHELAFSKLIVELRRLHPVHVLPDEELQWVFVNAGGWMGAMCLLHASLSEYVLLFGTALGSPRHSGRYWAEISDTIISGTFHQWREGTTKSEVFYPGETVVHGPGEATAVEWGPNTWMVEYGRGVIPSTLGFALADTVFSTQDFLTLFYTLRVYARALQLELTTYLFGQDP

Rattus norvegicus = experiment: Analgesic activity in Sprague-Dawley rat assessed as withdrawal latency at 1 mg/kg, sc measured after 30 to 120 mins by tail flick test; assay type: functional, organism-based
How it was run: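 Male Sprague-Dawley rats, 180–200 g, 8–10 per group, dosed s.c. Radiant heat tail-flick with I.R. source on lower third of tail at 25 ± 1 °C. Basal latency 3–4 s, taken as mean of three readings at 5 min intervals. Cut-off 10 s. Latencies read at 30, 45, 60, 90 and 120 min after injection; saline group as control. Blinded observers; mean ± SE, two-way ANOVA then t test.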

Row | SMILES | Ki [1] [nM] | Ratio Ki (HeLa [2]) | pKi [3] | Ratio Ki (HeLa [4]) | Ratio Ki (Cavia porcellus) | Ki [5] [nM] | Activity (Rattus norvegicus)
1 | c1ccc(CC2CCN(CC3COC(c4ccccc4)(c4ccccc4)O3)CC2)cc1 (centres undefined) | 550 | 251 | 8.2 | 251 | 3 | 2.19 | –
2 | O[C@@H]1[C@@H](CN2CCC(Cc3ccccc3)CC2)CCC1(c1ccccc1)c1ccccc1 (relative stereo) | 50.1 | 0.21 | 5.05 | 0.21 | 39 | 229 | –
3 | c1ccc(CC2CCN(CC3COc4ccccc4O3)CC2)cc1 (centres undefined) | – | – | 7.6 | – | – | 16.6 | –
4 | c1ccc(CC2CCN(CC3CSC(c4ccccc4)(c4ccccc4)S3)CC2)cc1 (centres undefined) | > 1000 | > 66 | 7.11 | > 66 | 5 | 15.1 | –
5 | OCC(CN1CCC(Cc2ccccc2)CC1)OC(c1ccccc1)c1ccccc1 (centres undefined) | 417 | 2.5 | 6.56 | 2.5 | 1 | 200 | –
6 | O[C@H]1[C@@H](CN2CCN(Cc3ccccc3)CC2)CCC1(c1ccccc1)c1ccccc1 (relative stereo) | 7.24 | 0.2 | 6.62 | 0.2 | 6.8 | 35.5 | –
7 | c1ccc(CN2CCN(CC3CSC(c4ccccc4)(c4ccccc4)O3)CC2)cc1 (centres undefined) | – | > 16 | 6.67 | > 16 | 3 | 63.1 | –
8 | O=C1C(CN2CCN(Cc3ccccc3)CC2)CCC1(c1ccccc1)c1ccccc1 (centres undefined) | > 1000 | > 1.5 | 4.9 | > 1.5 | 20 | 646 | –
9 | c1ccc(CC2CCN(CC3COC(C4CCCCC4)(C4CCCCC4)O3)CC2)cc1 (centres undefined) | > 1000 | > 5 | < 6 | > 5 | > 5 | 209 | –
10 | c1ccc(CN2CCN(CC3CCC(c4ccccc4)(c4ccccc4)O3)CC2)cc1 (centres undefined) | > 1000 | > 11 | 6.65 | > 11 | 3 | 87.1 | –
11 | O[C@@H]1[C@@H](CN2CCN(Cc3ccccc3)CC2)CCC1(c1ccccc1)c1ccccc1 (relative stereo) | 126 | 3 | 7 | 3 | 3 | 38 | –
12 | c1ccc(CN2CCN(CC3COc4ccccc4O3)CC2)cc1 (centres undefined) | – | – | 7.55 | – | – | 15.8 | –
13 | O[C@H]1[C@@H](CN2CCC(Cc3ccccc3)CC2)CCC1(c1ccccc1)c1ccccc1 (relative stereo) | 7.59 | 0.02 | 5.66 | 0.02 | 8 | 282 | –
14 | c1ccc(CN2CCN(CC3COC(c4ccccc4)(c4ccccc4)O3)CC2)cc1 (centres undefined) | > 1000 | > 589 | 8.38 | > 589 | 3 | 1.7 | –
15 | c1ccc(CN2CCN(C[C@H]3CO[C@@](c4ccccc4)(C4CCCCC4)O3)CC2)cc1 (relative stereo) | > 1000 | > 933 | 7.79 | > 933 | 15 | 1.07 | –
16 | c1ccc(CC2CCN(CC3CCC(c4ccccc4)(c4ccccc4)O3)CC2)cc1 (centres undefined) | > 1000 | > 6 | 6.69 | > 6 | 1 | 174 | –
17 | c1ccc(CN2CCN(C[C@@H]3CO[C@@](c4ccccc4)(C4CCCCC4)O3)CC2)cc1 (relative stereo) | > 1000 | > 56 | 7.75 | > 56 | 1 | 30.9 | –
18 | c1ccc(CN2CCN(CC3CSC(c4ccccc4)(c4ccccc4)S3)CC2)cc1 (centres undefined) | > 1000 | > 3 | 5.64 | > 3 | 8 | 302 | –
19 | c1ccc(CC2CCN(C[C@H]3CO[C@@](c4ccccc4)(C4CCCCC4)O3)CC2)cc1 | > 1000 | > 18 | 6.43 | > 18 | 7 | 56.2 | –
20 | c1ccc(CN2CCN(CCOC(c3ccccc3)c3ccccc3)CC2)cc1 | > 1000 | > 89 | 7.95 | > 89 | 1 | 20.4 | –
21 | O=C1C(CN2CCC(Cc3ccccc3)CC2)CCC1(c1ccccc1)c1ccccc1 (centres undefined) | > 1000 | 1 | 5.66 | 1 | 2 | 1120 | –
22 | c1ccc(CC2CCN(CC3CSC(c4ccccc4)(c4ccccc4)O3)CC2)cc1 (centres undefined) | – | > 83 | 7.55 | > 83 | 2 | 12 | –
23 | c1ccc(CC2CCN(CC3COC4(CCCCC4)O3)CC2)cc1 (centres undefined) | 162 | 81 | 7.72 | 81 | 10 | 2 | –
24 | c1ccc(CN2CCN(CC3COC4(CCCCC4)O3)CC2)cc1 (centres undefined) | > 1000 | > 1350 | 7.46 | > 1350 | 47 | 0.741 | inactive
25 | c1ccc(CC2CCN(C[C@@H]3CO[C@@](c4ccccc4)(C4CCCCC4)O3)CC2)cc1 (relative stereo) | > 1000 | > 19 | 6.84 | > 19 | 3 | 52.5 | –
26 | c1ccc(CC2CCN(CCOC(c3ccccc3)c3ccccc3)CC2)cc1 | > 1000 | > 18 | 6.77 | > 18 | 3 | 56.2 | –
27 | OCC(CN1CCN(Cc2ccccc2)CC1)OC(c1ccccc1)c1ccccc1 (centres undefined) | > 1000 | > 89 | 7.75 | > 89 | 2 | 11.2 | –
28 | c1ccc(CN2CCN(CC3COC(C4CCCCC4)(C4CCCCC4)O3)CC2)cc1 (centres undefined) | > 1000 | > 29 | 8.3 | > 29 | 2 | 3.39 | –
